Calls of active or inactive are those of the source. The rule behind the calls is not given here.
Legend:
Integrin alpha-5/beta-1 [1] = target: T1, Integrin alpha-5/beta-1 (Homo sapiens, UniProt P05556+P08648); assay: Inhibition of alpha5beta1 integrin-mediated human K562 cell adhesion to fibronectin incubated for 30 mins before plating measured after 1 hr; type: protein-complex assay
Procedure, shortened: (§1)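 Cells pre-incubated with a range of compound concentrations for 30 min at room temperature. Then 50000 cells/well plated on fibronectin (10 µg/mL) coated overnight at 4°C and left 1 h at room temperature. After PBS washes, adherent cells were quantified by hexosaminidase activity: 4-nitrophenyl-N-acetyl-β-D-glucosaminide in citrate buffer pH 5 with Triton X-100, stopped with glycine/EDTA pH 10.4, read at 405 nm. Quadruplicates, at least three repeats; IC50 fitted.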
Target sequence in this assay (P05556 21-798 limits assumed): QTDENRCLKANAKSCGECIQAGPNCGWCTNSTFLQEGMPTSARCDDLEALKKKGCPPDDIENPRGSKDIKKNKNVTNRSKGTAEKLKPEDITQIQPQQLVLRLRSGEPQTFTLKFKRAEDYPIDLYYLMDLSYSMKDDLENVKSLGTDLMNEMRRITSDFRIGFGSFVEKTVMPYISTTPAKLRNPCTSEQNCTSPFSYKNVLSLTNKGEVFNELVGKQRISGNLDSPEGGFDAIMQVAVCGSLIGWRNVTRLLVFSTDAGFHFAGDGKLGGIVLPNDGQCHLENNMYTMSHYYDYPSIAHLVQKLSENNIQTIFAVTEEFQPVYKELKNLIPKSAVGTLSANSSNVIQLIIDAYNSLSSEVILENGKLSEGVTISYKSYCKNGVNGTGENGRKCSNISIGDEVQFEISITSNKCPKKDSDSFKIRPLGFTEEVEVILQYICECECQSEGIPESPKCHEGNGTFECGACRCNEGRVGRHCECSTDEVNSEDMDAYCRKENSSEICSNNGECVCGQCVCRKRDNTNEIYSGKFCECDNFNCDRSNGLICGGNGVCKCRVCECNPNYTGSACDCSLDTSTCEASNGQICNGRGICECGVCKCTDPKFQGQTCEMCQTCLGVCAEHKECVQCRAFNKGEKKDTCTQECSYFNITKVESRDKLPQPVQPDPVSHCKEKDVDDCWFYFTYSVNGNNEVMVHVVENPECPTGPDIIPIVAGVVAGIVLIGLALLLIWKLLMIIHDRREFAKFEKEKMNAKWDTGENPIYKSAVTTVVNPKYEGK
Target sequence in this assay (P08648 42-894 limits assumed): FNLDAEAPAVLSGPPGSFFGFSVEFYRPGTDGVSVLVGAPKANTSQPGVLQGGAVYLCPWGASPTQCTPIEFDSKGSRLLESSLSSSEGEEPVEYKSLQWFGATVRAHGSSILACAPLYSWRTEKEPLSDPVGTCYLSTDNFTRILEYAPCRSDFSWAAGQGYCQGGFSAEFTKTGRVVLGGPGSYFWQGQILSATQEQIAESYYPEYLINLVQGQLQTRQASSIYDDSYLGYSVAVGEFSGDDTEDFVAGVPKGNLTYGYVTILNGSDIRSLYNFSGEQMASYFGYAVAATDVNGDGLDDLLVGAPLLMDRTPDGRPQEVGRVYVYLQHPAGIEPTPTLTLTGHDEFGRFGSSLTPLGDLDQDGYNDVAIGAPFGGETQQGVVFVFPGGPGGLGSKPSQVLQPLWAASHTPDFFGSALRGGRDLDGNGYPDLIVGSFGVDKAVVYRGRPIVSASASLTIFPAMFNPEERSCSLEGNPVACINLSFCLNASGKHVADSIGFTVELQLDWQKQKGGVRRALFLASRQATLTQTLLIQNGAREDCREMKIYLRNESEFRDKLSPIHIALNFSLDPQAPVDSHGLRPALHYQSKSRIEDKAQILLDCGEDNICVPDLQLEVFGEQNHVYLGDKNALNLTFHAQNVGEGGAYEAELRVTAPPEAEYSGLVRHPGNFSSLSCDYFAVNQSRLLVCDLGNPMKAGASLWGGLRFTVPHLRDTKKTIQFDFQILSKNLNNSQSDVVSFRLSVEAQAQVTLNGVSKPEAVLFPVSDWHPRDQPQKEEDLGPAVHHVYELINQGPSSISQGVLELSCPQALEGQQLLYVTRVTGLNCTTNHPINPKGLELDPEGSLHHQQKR
Target sequence in this assay (P08648 895-1049 limits assumed): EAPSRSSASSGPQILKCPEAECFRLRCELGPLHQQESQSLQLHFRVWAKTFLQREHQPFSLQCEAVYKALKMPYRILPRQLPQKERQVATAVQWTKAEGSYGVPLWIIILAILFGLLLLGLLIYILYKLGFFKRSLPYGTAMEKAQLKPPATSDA

Integrin alpha-V/beta-3 [2] = target: T2, Integrin alpha-V/beta-3 (Homo sapiens, UniProt P05106+P06756); assay: Inhibition of alphaVbeta3 integrin-mediated human SK-MEL-24 cell adhesion to fibronectin incubated for 30 mins before plating measured after 1 hr; type: protein-complex assay; procedure, shortened: as §1
Target sequence in this assay (P05106 27-788 limits assumed): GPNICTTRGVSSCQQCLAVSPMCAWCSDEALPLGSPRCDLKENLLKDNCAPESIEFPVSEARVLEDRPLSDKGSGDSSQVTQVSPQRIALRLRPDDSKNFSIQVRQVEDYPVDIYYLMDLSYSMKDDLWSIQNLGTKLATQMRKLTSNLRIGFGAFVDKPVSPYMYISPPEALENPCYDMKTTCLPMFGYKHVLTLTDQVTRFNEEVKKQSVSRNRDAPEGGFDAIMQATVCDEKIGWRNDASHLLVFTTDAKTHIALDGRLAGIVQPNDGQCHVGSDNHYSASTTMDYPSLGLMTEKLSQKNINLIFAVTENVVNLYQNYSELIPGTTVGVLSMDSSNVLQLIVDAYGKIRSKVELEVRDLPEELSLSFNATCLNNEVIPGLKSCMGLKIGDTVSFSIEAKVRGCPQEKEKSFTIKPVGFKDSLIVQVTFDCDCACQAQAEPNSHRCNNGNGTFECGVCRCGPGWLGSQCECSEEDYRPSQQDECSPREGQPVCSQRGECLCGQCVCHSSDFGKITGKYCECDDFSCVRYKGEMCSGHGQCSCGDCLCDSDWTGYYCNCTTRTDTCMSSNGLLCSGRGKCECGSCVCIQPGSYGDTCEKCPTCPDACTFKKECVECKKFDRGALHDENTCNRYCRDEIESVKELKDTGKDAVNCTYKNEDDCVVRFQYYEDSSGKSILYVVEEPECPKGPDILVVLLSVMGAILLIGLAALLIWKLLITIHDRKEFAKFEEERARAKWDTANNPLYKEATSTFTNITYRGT
Target sequence in this assay (P06756 31-889 limits assumed): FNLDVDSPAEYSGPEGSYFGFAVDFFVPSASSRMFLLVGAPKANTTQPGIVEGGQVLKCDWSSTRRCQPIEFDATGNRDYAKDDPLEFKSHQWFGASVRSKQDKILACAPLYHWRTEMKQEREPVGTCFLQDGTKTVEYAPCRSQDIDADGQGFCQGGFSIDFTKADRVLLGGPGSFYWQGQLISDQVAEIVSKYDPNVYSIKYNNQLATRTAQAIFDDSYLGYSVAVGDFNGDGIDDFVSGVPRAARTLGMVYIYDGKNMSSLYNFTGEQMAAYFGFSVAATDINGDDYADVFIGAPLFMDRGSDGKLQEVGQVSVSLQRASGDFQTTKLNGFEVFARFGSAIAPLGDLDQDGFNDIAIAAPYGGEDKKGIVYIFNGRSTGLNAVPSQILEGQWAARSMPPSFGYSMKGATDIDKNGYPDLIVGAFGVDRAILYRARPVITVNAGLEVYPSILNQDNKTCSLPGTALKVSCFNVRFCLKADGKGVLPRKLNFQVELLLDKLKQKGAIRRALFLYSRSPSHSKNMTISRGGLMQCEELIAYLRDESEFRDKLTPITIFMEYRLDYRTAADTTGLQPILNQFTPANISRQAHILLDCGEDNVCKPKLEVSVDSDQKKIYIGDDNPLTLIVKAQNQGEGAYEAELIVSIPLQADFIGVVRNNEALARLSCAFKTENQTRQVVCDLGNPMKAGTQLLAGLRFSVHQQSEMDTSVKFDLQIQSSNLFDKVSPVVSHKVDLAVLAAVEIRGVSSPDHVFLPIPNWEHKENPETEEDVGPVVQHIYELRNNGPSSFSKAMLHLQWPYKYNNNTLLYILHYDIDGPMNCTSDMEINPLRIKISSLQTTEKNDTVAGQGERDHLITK
Target sequence in this assay (P06756 891-1048 limits assumed): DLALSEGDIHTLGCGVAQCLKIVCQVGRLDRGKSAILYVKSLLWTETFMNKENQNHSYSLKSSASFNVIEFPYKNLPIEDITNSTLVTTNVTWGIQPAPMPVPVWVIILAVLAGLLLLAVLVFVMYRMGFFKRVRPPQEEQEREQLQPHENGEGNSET

Integrin alpha-V/beta-3 [3] = target: T2, Integrin alpha-V/beta-3; assay: Inhibition of alphaVbeta3 integrin-mediated human DAOY cell adhesion to fibronectin incubated for 30 mins before plating measured after 1 hr; type: protein-complex assay; procedure, shortened: as §1
Integrin alpha-V/beta-3 [4] = target: T2, Integrin alpha-V/beta-3; assay: Inhibition of alphaVbeta3 integrin in human DAOY cells assessed as inhibition of fibronectin-induced ERK1/2 phosphorylation at 10 uM incubated for 30 mins prior to fibronectin challenge measured after 90 mins by Western blotting analysis; type: cell-based
Procedure, shortened: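 DAOY medulloblastoma cells serum-starved 16 h in DMEM, detached, then given compound at 10 µM for 30 min. Plated 90 min on fibronectin (10 µg/ml)-coated, BSA-blocked plates; suspension cells as control. Lysed with phosphatase inhibitors, separated on 12% SDS-PAGE and immunoblotted for phospho-ERK1/2 and total ERK1/2.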

Integrin alpha-5/beta-1 [5] = target: T1, Integrin alpha-5/beta-1; assay: Inhibition of alpha5beta1 integrin in human K562 cells assessed as inhibition of fibronectin-induced ERK1/2 phosphorylation at 10 uM incubated for 60 mins prior to fibronectin challenge measured after 60 mins by Western blotting analysis; type: cell-based
Procedure, shortened: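 K562 cells, PMA-differentiated (25 ng/mL for 40 h), then serum-starved 16 h in RPMI-1640 with 1% FBS. Compound at 10 µM for 60 min in suspension, then plated 60 min on fibronectin (10 µg/ml)-coated, 1% BSA-blocked plates. Suspension cells served as control and PMA 65 nM as positive control. Lysates run on 12% SDS-PAGE and blotted for phospho- and total ERK1/2. pERK normalized to total ERK by densitometry; mean ± SEM, n=6.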

Compound | IC50 (Integrin alpha-5/beta-1 [1]) [nM] | IC50 (Integrin alpha-V/beta-3 [2]) [nM] | inhibition (Integrin alpha-V/beta-3 [3]) | inhibition (Integrin alpha-V/beta-3 [4]) | inhibition (Integrin alpha-5/beta-1 [5])
C/C=C(\C(=O)NCC(=O)O)C(NCc1ccc(N)cc1)C(C)C (configuration not stated) | 220 | 2000 | – | – | –
CC1=C(C(=O)NCc2ccc(N)cc2)C(C(C)C)N(C(=O)CC(=O)O)O1 (configuration not stated) | 1050 | 8800 | – | – | –
H-GRGDNP-OH | > 100000 | 230 | – | – | –
CCCN(C(=O)CC(=O)O)C1=C(C)CC(c2ccccc2)N([C@@H](C)c2ccc(N)cc2)C1=O (some centres not stated) | 57 | 71 | – | – | –
C/C=C(\C(=O)O)C(NCc1ccc(N)cc1)C1CCCCC1 (configuration not stated) | 2100 | 830 | – | – | –
C/C=C(\C(=O)O)C(NCc1ccc(N)cc1)C(C)C (configuration not stated) | 9800 | 1490 | – | – | –
C/C=C(\C(=O)NCC(=O)O)C(C)NCc1ccc(N)cc1 (configuration not stated) | 9800 | 120 | Active | Active | –
C/C=C(\C(=O)O)C(C)NCc1ccc(N)cc1 (configuration not stated) | 19 | > 100000 | – | – | –
C/C=C1\C(=O)N(CC(=O)O)C(=O)N(Cc2ccc(NC(=O)CN)cc2)C1C(C)C (configuration not stated) | > 100000 | > 100000 | – | – | –
H-GRGDTP-OH | 930 | 0.62 | – | – | –
C/C=C(\C(=O)NCC(=O)O)C(NCc1ccc(NC(=O)CN)cc1)C(C)C (configuration not stated) | 170 | 270 | Active | Active | Active

Reference: ChEMBL document CHEMBL2417442, “Modulation of αvβ₃- and α₅β₁-integrin-mediated adhesion by dehydro-β-amino acids containing peptidomimetics” (Eur J Med Chem, 2013)
